{
  "source": "paper PMC7144688",
  "about": "(Cell chemical biology, 2020)",
  "key": {"[1]": {"target": "Aha1-stimulated Hsp90 (ASH) ATPase activity (Homo sapiens, UniProt O95433+P08238)", "sequence (O95433 whole entry)": "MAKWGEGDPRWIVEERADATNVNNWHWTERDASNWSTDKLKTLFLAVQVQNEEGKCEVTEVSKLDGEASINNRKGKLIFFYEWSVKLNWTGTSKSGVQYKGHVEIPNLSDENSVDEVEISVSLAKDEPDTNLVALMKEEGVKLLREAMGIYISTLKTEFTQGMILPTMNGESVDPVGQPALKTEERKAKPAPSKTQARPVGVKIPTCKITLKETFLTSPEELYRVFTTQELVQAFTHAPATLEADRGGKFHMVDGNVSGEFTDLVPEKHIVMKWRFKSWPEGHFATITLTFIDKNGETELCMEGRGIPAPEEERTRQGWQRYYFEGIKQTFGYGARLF", "sequence (P08238 whole entry)": "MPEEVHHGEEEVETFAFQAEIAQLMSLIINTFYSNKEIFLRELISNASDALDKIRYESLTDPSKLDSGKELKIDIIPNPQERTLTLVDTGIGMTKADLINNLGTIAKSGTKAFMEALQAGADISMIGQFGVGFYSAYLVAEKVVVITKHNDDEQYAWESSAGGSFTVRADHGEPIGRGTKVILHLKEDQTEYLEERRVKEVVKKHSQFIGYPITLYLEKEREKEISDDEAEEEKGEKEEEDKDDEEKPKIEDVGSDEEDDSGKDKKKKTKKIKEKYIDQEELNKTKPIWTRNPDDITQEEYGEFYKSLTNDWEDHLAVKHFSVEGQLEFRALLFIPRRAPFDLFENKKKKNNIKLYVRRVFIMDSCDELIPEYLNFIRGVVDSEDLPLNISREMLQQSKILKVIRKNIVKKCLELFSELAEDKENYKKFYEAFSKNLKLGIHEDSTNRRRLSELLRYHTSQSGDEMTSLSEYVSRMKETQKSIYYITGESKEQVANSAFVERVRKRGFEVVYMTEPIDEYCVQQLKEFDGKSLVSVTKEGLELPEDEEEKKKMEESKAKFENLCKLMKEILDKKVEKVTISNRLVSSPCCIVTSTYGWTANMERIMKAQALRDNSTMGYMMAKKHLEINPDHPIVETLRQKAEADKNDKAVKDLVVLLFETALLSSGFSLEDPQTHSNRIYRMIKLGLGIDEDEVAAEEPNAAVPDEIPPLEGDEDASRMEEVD", "test": "Aha1-stimulated Hsp90", "format": "biochemical"}, "[2]": {"target": "6P chaperone complex (Hsp90, Hsp70, Hop, BAG1, Aha1 & Hsp40) refolding of FLuc (Homo sapiens, UniProt O95433+P08238+P0DMV8)", "sequence (O95433 whole entry)": "as the sequence (O95433 whole entry) above", "sequence (P08238 whole entry)": "as the sequence (P08238 whole entry) above", "sequence (P0DMV8 whole entry)": "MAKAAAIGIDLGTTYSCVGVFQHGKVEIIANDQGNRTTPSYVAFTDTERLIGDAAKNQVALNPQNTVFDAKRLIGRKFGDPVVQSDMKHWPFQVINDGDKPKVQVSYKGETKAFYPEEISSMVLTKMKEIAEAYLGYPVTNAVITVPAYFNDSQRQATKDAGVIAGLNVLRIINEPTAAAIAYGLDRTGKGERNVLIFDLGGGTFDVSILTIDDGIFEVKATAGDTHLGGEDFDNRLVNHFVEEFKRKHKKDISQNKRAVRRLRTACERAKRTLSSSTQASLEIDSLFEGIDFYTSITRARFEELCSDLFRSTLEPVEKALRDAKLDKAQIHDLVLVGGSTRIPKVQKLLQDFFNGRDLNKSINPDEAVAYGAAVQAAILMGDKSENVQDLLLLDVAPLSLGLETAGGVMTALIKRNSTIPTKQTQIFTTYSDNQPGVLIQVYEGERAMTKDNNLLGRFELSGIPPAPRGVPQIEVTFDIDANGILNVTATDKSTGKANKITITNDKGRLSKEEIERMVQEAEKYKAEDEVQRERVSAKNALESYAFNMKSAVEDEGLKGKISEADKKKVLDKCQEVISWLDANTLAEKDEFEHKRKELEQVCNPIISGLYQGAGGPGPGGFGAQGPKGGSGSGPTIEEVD", "test": "In vitro refolding of heat-denatured firefly luciferase by 6P chaperone complex", "format": "biochemical", "details": "15 μM"}, "[3]": {"tested_on": "androgen receptor (AR)", "test": "AR-mediated transcription assay in MDA-kb2 cells", "format": "cell-based, human", "details": "0.2 nM DHT, 20 h", "summary_of_the_method": "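MDA-kb2 cells carrying a stable androgen/glucocorticoid-responsive firefly luciferase reporter were seeded at 20,000 cells/well in Leibovitz's L-15 with 10% charcoal-stripped FBS (0% CO2) and grown to 80% confluence. Cells were co-treated with DHT and graded test compound for 20 h, lysed in Bright-Glo reagent for 4 min at room temperature, and luminescence was read.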"}, "[4]": {"target": "human Hsp90β (human, UniProt P08238 1-724)", "sequence (P08238 whole entry)": "as the sequence (P08238 whole entry) above", "test": "other fluorescence titration"}},
  "data": [
    {"molecule": "COC1=C2C[C@@H](C)C[C@H](OC)[C@H](O)[C@@H](C)/C=C(\\C)[C@H](OC(N)=O)[C@@H](OC)/C=C\\C=C(/C)C(=O)NC(=CC1=O)C2=O", "note": "[GA, geldanamycin]", "values": [
      {"measurement": "activity in ASH assay (screen)", "setting": "[1]", "result": "failed to completely inhibit the ASH activity"},
      {"measurement": "reduction in FLuc refolding", "setting": "[2]", "result": 25, "unit": "%"}
    ]},
    {"molecule": "C=CCNC1=C2C[C@@H](C)C[C@H](OC)[C@H](O)[C@@H](C)/C=C(\\C)[C@H](OC(N)=O)[C@@H](OC)/C=C\\C=C(/C)C(=O)NC(=CC1=O)C2=O", "note": "[17-AAG]", "values": [
      {"measurement": "IC50 of AR-dependent luciferase expression", "setting": "[3]", "result": "better than that of the Hsp90i 17-AAG"}
    ]},
    {"molecule": "CCn1c(=O)/c(=C2\\Sc3cc(Cl)ccc3N2C)s/c1=C\\c1scc[n+]1Cc1ccccc1.[Cl-]", "note": "[JG98]", "values": [
      {"measurement": "effect on FLuc refolding", "setting": "[2]", "result": "completely block"}
    ]},
    {"molecule": "O=C(Nc1cccc(Cl)c1Cl)C1CCCCC1", "note": "[MJC13]", "values": [
      {"measurement": "IC50 of AR-dependent luciferase expression", "setting": "[3]", "result": "similar"}
    ]},
    {"molecule": "acrylodan-labeled CTD of Aha1 (domain or fragment, human, UniProt O95433 164-338, looked up, acrylodan on cysteine residues) ILPTMNGESVDPVGQPALKTEERKAKPAPSKTQARPVGVKIPTCKITLKETFLTSPEELYRVFTTQELVQAFTHAPATLEADRGGKFHMVDGNVSGEFTDLVPEKHIVMKWRFKSWPEGHFATITLTFIDKNGETELCMEGRGIPAPEEERTRQGWQRYYFEGIKQTFGYGARLF", "values": [
      {"measurement": "binding result", "setting": "[4]", "result": "binds"}
    ]}
  ]
}
